Test results reported in publication PMC7127848 (Drug Design, Development and Therapy, 2020).
Converted amounts (≈) assume the structure as drawn. “And” between values parts separate entries of the source, which are not always exact repeats. Equal entries are not always repeated. “Also recorded” adds a separate entry of the source.

What was measured:
[1] = Thermodynamic solubility, shake-flask method; format: physicochemical; details: room temperature
In short: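 Shake-flask method: excess test compound shaken in solvent at room temperature for 72 h after saturation. Centrifuged (18,879 rcf, 10 min) and filtered through 0.22 μm. Dissolved compound quantified by HPLC-UV, in triplicate.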

[2] = Solution state pH stability in USP buffers; format: physicochemical; details: aqueous media pH 1-10, 37°C, up to 48 hrs
In short: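 Test compound added from DMSO to USP buffers with 0.2% v/v Tween 80: 0.2 M HCl (pH 1–2), 0.2 M acetate (pH 3–5), 0.2 M phosphate (pH 6–8), carbonate (pH 9–10). Held in a 37°C water bath. Aliquots at set times assayed by HPLC-UV for compound remaining. Degradation rate constant derived per buffer.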

[3] = Stability in plasma; format: in vitro ADME; details: CD-1, mouse
In short: (§1)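 Test compound at 1 μM incubated at 37°C for up to 4 h in plasma. Sources: CD-1 mouse, SD rat (fresh, from male rats), monkey or human. Aliquots at set times quenched with acetonitrile containing clioquinol as internal standard. Centrifuged at 18,879 rcf for 5 min, and supernatant assayed by LC-MS/MS for compound remaining.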

[4] = Stability in plasma; format: in vitro ADME; details: SD, rat
In short: as §1

[5] = Stability in plasma; format: in vitro ADME; details: rhesus, monkey
In short: as §1

[6] = Stability in plasma; format: in vitro ADME; details: human
In short: as §1

[7] = Blood-plasma partition; format: in vitro ADME; details: SD rat blood, 1 μM, 37°C, 1 hr, mean ± SEM
In short: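 Test compound spiked into fresh whole SD rat blood at 1 μM final and held 1 hr at 37°C. Plasma separated by centrifugation (15 min, 4°C, 1750 rcf). Blood and plasma assayed by LC-MS/MS. B/P taken as mean peak-area ratio in blood over plasma. Its SEM was propagated as the square root of summed squared SEM/mean terms, multiplied by B/P.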

[8] = Plasma protein binding, centrifugal ultrafiltration; format: in vitro ADME; details: Sprague-Dawley, rat, Fraction bound to plasma protein, mean ± SD
[9] = Microsome metabolic stability and predicted hepatic clearance; format: in vitro ADME; details: CD-1, mouse, liver microsomes, pH 7.4
In short: (§2)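 Liver microsomes (0.5 mg/mL) incubated with 3 µM test compound in 50 mM phosphate buffer, pH 7.4. After 3 min pre-incubation at 37°C, 5 mM NADPH started the reaction. Samples at 0, 5, 15, 30, 45 and 60 min, quenched in acetonitrile with internal standard, then LC-MS/MS. NADPH-free controls sampled at 0 and 60 min.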

[10] = as above; format: in vitro ADME; details: Sprague-Dawley (SD), rat, liver microsomes, pH 7.4
In short: as §2

[11] = as above; format: in vitro ADME; details: cynomolgus monkey, liver microsomes, pH 7.4
In short: as §2

[12] = as above; format: in vitro ADME; details: human, liver microsomes, pH 7.4
In short: as §2

[13] = biological target: T1, CYP1A2 (Homo sapiens, UniProt P05177); assay: CYP reaction phenotyping with rhCYP; format: in vitro ADME
T1 sequence (P05177 1-516): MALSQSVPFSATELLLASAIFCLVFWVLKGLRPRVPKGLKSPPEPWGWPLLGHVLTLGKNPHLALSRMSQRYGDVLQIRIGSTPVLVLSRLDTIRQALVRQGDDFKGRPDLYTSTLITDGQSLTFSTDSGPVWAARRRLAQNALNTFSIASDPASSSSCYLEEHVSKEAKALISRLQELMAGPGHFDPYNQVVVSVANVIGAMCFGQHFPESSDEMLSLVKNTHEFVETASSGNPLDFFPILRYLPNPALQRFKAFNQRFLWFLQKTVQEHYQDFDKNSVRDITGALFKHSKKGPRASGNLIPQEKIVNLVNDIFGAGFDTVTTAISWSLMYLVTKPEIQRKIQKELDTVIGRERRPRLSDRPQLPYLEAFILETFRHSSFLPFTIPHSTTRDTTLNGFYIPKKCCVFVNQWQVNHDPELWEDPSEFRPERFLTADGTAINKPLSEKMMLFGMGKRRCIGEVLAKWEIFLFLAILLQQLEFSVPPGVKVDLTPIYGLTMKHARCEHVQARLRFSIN
In short: (§3)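 Recombinant human CYP (200 pmol) with 1 µM test compound in 100 mM K2HPO4/10 mM MgCl2, pH 7.4, pre-incubated. Reaction started with 1 mM NADPH. DMSO kept ≤0.1% v/v and acetonitrile ≤1% v/v. Samples at 0, 5, 15, 30 and 60 min, stopped with acetonitrile containing internal standard, then centrifuged. Negative controls lacked NADPH, used insect control cells, or both.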

[14] = biological target: CYP2D6 (Homo sapiens, UniProt P10635); assay: CYP reaction phenotyping with rhCYP; format: in vitro ADME
Sequence of CYP2D6 (P10635 whole entry): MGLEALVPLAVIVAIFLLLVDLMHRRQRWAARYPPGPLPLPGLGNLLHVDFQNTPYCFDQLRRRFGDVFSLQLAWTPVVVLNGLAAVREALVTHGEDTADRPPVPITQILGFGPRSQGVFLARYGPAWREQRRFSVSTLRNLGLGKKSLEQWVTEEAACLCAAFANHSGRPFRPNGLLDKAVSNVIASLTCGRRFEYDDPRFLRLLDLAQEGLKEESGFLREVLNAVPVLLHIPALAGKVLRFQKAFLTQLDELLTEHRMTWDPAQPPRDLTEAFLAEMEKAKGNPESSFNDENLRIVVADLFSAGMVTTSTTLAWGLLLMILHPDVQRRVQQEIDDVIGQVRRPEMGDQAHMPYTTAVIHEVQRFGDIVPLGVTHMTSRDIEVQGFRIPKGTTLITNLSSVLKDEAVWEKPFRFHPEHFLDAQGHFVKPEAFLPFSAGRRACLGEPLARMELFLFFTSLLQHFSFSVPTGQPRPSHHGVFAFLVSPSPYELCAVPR
In short: as §3

[15] = biological target: T2, CYP2C8 (Homo sapiens, UniProt P10632); assay: CYP reaction phenotyping with rhCYP; format: in vitro ADME; details: rhCYP2C8
T2 sequence (P10632 1-490): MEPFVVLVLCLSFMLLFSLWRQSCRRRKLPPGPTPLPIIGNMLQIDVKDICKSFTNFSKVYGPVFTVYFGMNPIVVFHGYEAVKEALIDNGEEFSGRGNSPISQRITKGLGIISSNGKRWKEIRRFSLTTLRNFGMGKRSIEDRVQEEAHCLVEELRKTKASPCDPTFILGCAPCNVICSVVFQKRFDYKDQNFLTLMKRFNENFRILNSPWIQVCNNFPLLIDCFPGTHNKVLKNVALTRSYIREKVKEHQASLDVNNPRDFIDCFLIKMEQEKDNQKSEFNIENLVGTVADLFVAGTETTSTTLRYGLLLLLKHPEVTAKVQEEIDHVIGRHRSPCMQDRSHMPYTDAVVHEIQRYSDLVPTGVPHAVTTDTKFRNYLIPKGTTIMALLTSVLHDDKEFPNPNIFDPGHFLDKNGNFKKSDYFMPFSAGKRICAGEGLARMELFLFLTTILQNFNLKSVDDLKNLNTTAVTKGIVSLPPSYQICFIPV
In short: as §3

[16] = Pharmacokinetics and bioavailability in SD rats; format: in vivo; details: Sprague-Dawley, rat, plasma
In short: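 Male SD rats (300–350 g), cannulated under anesthesia the day before, n = 3 per group. Single dose of 2 mg/kg IV bolus, 20 mg/kg PO (fasted ≥12 h) or 10 mg/kg SC. Co-solvent formulation diluted 5-fold with saline (IV, SC) or water (PO). Blood taken 0.08–48 h, plasma by LC-MS/MS. Non-compartmental analysis; F from dose-normalised extravascular versus IV AUC.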

[17] = Human hepatic clearance by single species scaling using liver blood flow; details: single species (SD rat) scaling of in vivo clearance and liver blood flow
[18] = cited from earlier work
[19] = in vivo pharmacokinetic studies; cited from earlier work
[20] = tested on: Mycobacterium tuberculosis; details: cited from earlier work
[21] = tested on: MtMetAPs (MtMetAP1a and MtMetAP1c); details: both MtMetAPs over human MetAPs; cited from earlier work
[22] = cited from earlier work; remark: listed apart in the source

Oc1c(Br)cc(Cl)c2cccnc12 [CLBQ14, 7-bromo-5-chloroquinolin-8-ol]
Solubility ([1]; water (pH 7)): 70 µg/mL (≈ 271 µM)
solubility at 72 h ([1]; water, pH 7, Solubility): < 70 µg/mL
Stability in aqueous media [2]: relatively stable
recovery at 4 h, 1 μM [3]: 97.6 ± 2.27%
recovery at 4 h, 1 μM [4]: 101 ± 13%
recovery at 4 h, 1 μM [5]: 105 ± 4.25%
recovery at 4 h, 1 μM [6]: 103.7 ± 0.99%
Blood-plasma (B/P) ratio [7]: 0.83 and 0.83 ± 0.03
fraction unbound at 1 h, 5 μg/mL ([8]; 5 μg/mL): 0.09
fraction unbound at 1 h, 50 μg/mL ([8]; 50 μg/mL): 0.017
remaining at 1 h, 3 µM [9]: 3.7 ± 1.36%
remaining at 1 h, 3 µM [10]: 26.8 ± 2.37%
remaining at 1 h, 3 µM [11]: 17.5 ± 0.86%
remaining at 1 h, 3 µM [12]: 35.5 ± 0.33%
Contribution to metabolism of CLBQ14 ([13]; rhCYP1A2): metabolized primarily; also recorded: primary contributors
CLBQ14 turnover ([13]; rhCYP1A2, 1 µM, 37°C, 60 mins): greater than 50%
Contribution to metabolism of CLBQ14 ([14]; rhCYP2D6): primary contributors
CLBQ14 turnover ([14]; rhCYP2D6, 1 µM, 37°C, 60 mins): greater than 50%
Contribution to metabolism of CLBQ14 [15]: may also be a contributor
Tmax ([16]; po, 20 mg/kg): 30 min
Tmax ([16]; sc, 10 mg/kg): ~55 min
Human hepatic clearance (ClH, human) predicted [17]: 11.5 mL/min/kg
calculated log P ([18]; 25°C / room temperature): 3.92 ± 0.39
calculated pKa ([18]; 25°C): 2.23 ± 0.30
Administered dose excreted unchanged in urine [19]: 0.01%
Potency against aged non-growing Mtb [20]: increased potency
Potency against replicating Mtb ([20]; replicating Mtb): great potency
Selectivity for MtMetAPs over human MetAPs [21]: great selectivity

CCOCCOCCO [Transcutol HP]
NOAEL ([22]; 5% solution administered orally to rats for 90 days): 1%
LD50 ([22]; acute administration): > 5000 mg/kg
